Measurements from different studies.
Cell line: HCT-116
Read-out: cell growth or viability

Structure (SMILES)	technique	concentration	time	endpoint	value
COc1ccc(-c2cc(-c3ccc(OC)cc3)c3c(=O)[nH]c(=O)[nH]c3n2)cc1	MTT	–	48 h	IC50	6.59 µM
C=CC(=O)c1cccnc1Nc1cccc(C(F)(F)F)c1	CCK-8	–	72 h	GI50	34.9 µM
COc1nc(NCc2cn(-c3ccc(C(=O)Nc4ccc(F)cc4)cc3)nn2)nc(OC)n1	MTT	–	72 h	IC50	0.0341 µM
C=CC(=O)NC1CCN(c2ncc3ncnc(Nc4ccc(Oc5ccc6c(c5)ncn6C)c(C)c4)c3n2)CC1	–	–	–	EC50	2.6 µM
COc1ccc(-c2cc(-c3cc(OC)ccc3OC)c3c(=O)n(C)c(=O)n(C)c3n2)cc1	MTT	–	48 h	IC50	11.1 µM
O=C(O)c1cccnc1Nc1cccc(C(F)(F)F)c1	CCK-8	–	72 h	GI50	> 40 µM
COc1ccc(-c2cc(-c3c(OC)cccc3OC)c3c(=O)n(C)c(=O)n(C)c3n2)cc1	MTT	–	48 h	IC50	5.44 µM
Cc1nc(Nc2ccc3c(c2)/C(=C/c2ccccc2)C(=O)N3Cc2ccccc2)c2ccccc2n1	MTT	–	–	IC50	3.39 µM
COc1ccc(NC(=O)c2ccc(-n3cc(CNc4nc(OC)nc(OC)n4)nn3)cc2)cc1	MTT	–	72 h	IC50	0.0123 µM
COc1cc2ncnc(N(C)c3ccc4c(c3)/C(=C/c3ccccc3)C(=O)N4C)c2cc1OC (mixture of isomers)	MTT	–	–	IC50	6.91 µM
COc1ccc(-c2cc(-c3c(OC)cccc3OC)c3c(=O)[nH]c(=O)[nH]c3n2)cc1	MTT	–	48 h	IC50	29 µM
Cc1nc(Nc2ccc3c(c2)/C(=C/c2ccccc2Cl)C(=O)N3)c2ccccc2n1	MTT	–	–	IC50	3.67 µM
COc1nc(NCc2cn(-c3ccc(C(=O)Nc4ccc(C(F)(F)F)cc4)cc3)nn2)nc(OC)n1	MTT	–	72 h	IC50	0.00141 µM
COc1ccc(-c2cc(-c3ccc(C)cc3)nc3[nH]c(=O)[nH]c(=O)c23)cc1OC	MTT	–	48 h	IC50	19 µM
CC(=NNC(=O)COc1ccc2c(C)c(Cc3ccccc3)c(=O)oc2c1C)c1ccc(Br)cc1	MTT	0.4 µg/mL	–	viability	64.3%
Cc1nc(Nc2ccc3c(c2)/C(=C/c2ccccc2C)C(=O)N3C)c2ccccc2n1	MTT	–	–	IC50	20.6 µM
Cc1ccc(-c2cc(-c3ccc(N(C)C)cc3)c3c(=O)[nH]c(=O)[nH]c3n2)cc1	MTT	–	48 h	IC50	7.66 µM
COc1cccc2c1C(=O)c1c(O)c3c(c(O)c1C2=O)C[C@@](O)(C(=O)CO)C[C@@H]3O[C@H]1C[C@H](N)[C@H](O)[C@H](C)O1	MTT	–	72 h	IC50	0.83 µM
C=CC(=O)c1cccnc1Nc1cc(C(F)(F)F)ccc1OCc1ccccc1	CCK-8	–	72 h	GI50	8.72 µM
Cc1ccc(-c2cc(-c3ccc(Cl)c(F)c3)c3c(=O)n(C)c(=O)n(C)c3n2)cc1	MTT	–	48 h	IC50	21.4 µM
COc1nc(NCc2cn(-c3ccc(C(=O)Nc4ccc(Cl)cc4)cc3)nn2)nc(OC)n1	MTT	–	72 h	IC50	0.0329 µM
COc1cc2ncnc(Nc3ccc4c(c3)/C(=C/c3cccc(Cl)c3)C(=O)N4C)c2cc1OC	MTT	–	–	IC50	8.36 µM
COc1nc(NCc2cn(-c3ccc(NC(=O)c4ccc(Cl)cc4)cc3)nn2)nc(OC)n1	MTT	–	72 h	IC50	0.0338 µM
COc1ccc(-c2cc(-c3ccc(C)cc3)nc3c2c(=O)n(C)c(=O)n3C)cc1OC	MTT	–	48 h	IC50	20.8 µM
COc1nc(NCc2cn(-c3ccc(NC(=O)c4ccc(F)cc4)cc3)nn2)nc(OC)n1	MTT	–	72 h	IC50	0.0122 µM
Cc1nc(N(C)c2ccc3c(c2)/C(=C/c2ccccc2Cl)C(=O)N3C)c2ccccc2n1	MTT	–	–	IC50	4.11 µM
